Laboratory results reported in ChEMBL document CHEMBL1255367, “Potency of SMP-601, a novel carbapenem, in hematogenous murine bronchopneumonia caused by methicillin-resistant and vancomycin-intermediate Staphylococcus aureus” (Antimicrob Agents Chemother, 2008).
Values after ≈ are worked out from the molar mass of the structure shown. Active and inactive are the calls of the source. The rule behind the calls is not given here.

Experiments:
[1] = fT>MIC in serum of methicillin-resistant Staphylococcus aureus infected ddY mouse at 10 mg/kg, ip BID by paper disk bioassay method; format: functional; conditions: route intraperitoneal
[2] = Half life in lung of methicillin-resistant Staphylococcus aureus infected ddY mouse at 100 mg/kg, ip administered 1 day post infection by paper disk bioassay method; format: ADME, organism-based; parameters: dose 100 mg/kg, route intraperitoneal
In short: (§1)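 MRSA-infected mice, one day post-inoculation, received a single 100 mg/kg i.p. dose. Serum and lung homogenate collected at 5–120 min, n = 3 per time point. Paper disk bioassay with Bacillus subtilis ATCC 6633, triplicate, 50 µl sample. Detection limits 0.07 µg/ml (serum) and 0.12 µg/ml (lung). Standards in pooled murine matrix, linear-regression curves. Moment analysis.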

Staphylococcus aureus [3] = assay: Antibacterial activity against vancomycin intermediate Staphylococcus aureus Mu50 by broth microdilution method; format: functional
In short: (§2)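 Broth microdilution in Mueller-Hinton II broth. Inoculum 5 x 10^5 CFU/ml. Drugs dissolved in sterile water just before use.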

Staphylococcus aureus [4] = assay: Antibacterial activity against vancomycin intermediate Staphylococcus aureus Mu50 infected in ddY mouse assessed as decrease in lung abscesses at 100 mg/kg, ip after 3 days; format: functional, organism-based; parameters: dose 100 mg/kg
In short: (§3)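 Mice pretreated with cyclophosphamide (100 mg/kg, days −3 and −1) and infected i.v. with Mu50 agar beads (4 x 10^7 to 6 x 10^7 CFU/ml). Given 100 mg/kg i.p. b.i.d. for 3 days, then sacrificed. Lungs fixed in formalin and stained with H&E. Abscesses counted per slice, lung area by cross-section paper, n = 3.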

[5] = Half life of free unbound fraction in serum of methicillin-resistant Staphylococcus aureus infected ddY mouse at 100 mg/kg, ip administered 1 day post infection by paper disk bioassay method; format: ADME, organism-based; parameters: dose 100 mg/kg, route intraperitoneal; in short: as §1
[6] = fT>MIC in serum in vancomycin intermediate Staphylococcus aureus infected ddY mouse at 100 mg/kg, ip BID by paper disk bioassay method; format: functional; conditions: route intraperitoneal
[7] = AUC (0 to infinity) in serum of methicillin-resistant Staphylococcus aureus infected ddY mouse at 100 mg/kg, ip administered 1 day post infection by paper disk bioassay method; format: ADME, organism-based; parameters: time infinity, dose 100 mg/kg, route intraperitoneal; in short: as §1
Staphylococcus aureus [8] = assay: Antibacterial activity against vancomycin-intermediate Staphylococcus aureus Mu50 infected in ddY mouse assessed as survival of the mouse at 100 mg/kg, ip administered 1 day postinfection measured after 10 days; format: functional; conditions: route intraperitoneal
In short: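 Cyclophosphamide-pretreated (100 mg/kg, days −3 and −1) ddY mice infected i.v. with Mu50 agar beads at 2 x 10^9 to 4 x 10^9 CFU/ml. Treated 100 mg/kg i.p. b.i.d. from day 1 for 10 days. Survival recorded daily for 10 days, n = 10, Kaplan-Meier curves.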

[9] = AUC (0 to infinity) in lung of methicillin-resistant Staphylococcus aureus infected ddY mouse at 100 mg/kg, ip administered 1 day post infection by paper disk bioassay method; format: ADME, organism-based; parameters: dose 100 mg/kg, route intraperitoneal, time infinity; in short: as §1
[10] = T>MIC in lung in vancomycin intermediate Staphylococcus aureus infected ddY mouse at 100 mg/kg, ip BID by paper disk bioassay method; format: functional; conditions: route intraperitoneal
Serum [11] = assay: fAUC (0 to infinity) in serum of methicillin-resistant Staphylococcus aureus infected ddY mouse at 100 mg/kg, ip administered 1 day post infection by paper disk bioassay method; format: ADME, organism-based; parameters: dose 100 mg/kg, route intraperitoneal; conditions: in vivo, 24 h; in short: as §1
Staphylococcus aureus [12] = assay: Antibacterial activity against methicillin-resistant Staphylococcus aureus NUMR101 by broth microdilution method; format: functional; in short: as §2
[13] = T>MIC in lung of methicillin-resistant Staphylococcus aureus infected ddY mouse at 10 mg/kg, ip BID by paper disk bioassay method; format: functional; conditions: route intraperitoneal
[14] = Cmax in serum of methicillin-resistant Staphylococcus aureus infected ddY mouse at 100 mg/kg, ip administered 1 day post infection by paper disk bioassay method; format: ADME, organism-based; parameters: dose 100 mg/kg, route intraperitoneal; in short: as §1
[15] = Half life in serum of methicillin-resistant Staphylococcus aureus infected ddY mouse at 100 mg/kg, ip administered 1 day post infection by paper disk bioassay method; format: ADME, organism-based; parameters: dose 100 mg/kg, route intraperitoneal; in short: as §1
[16] = Cmax in lung of methicillin-resistant Staphylococcus aureus infected ddY mouse at 100 mg/kg, ip administered 1 day post infection by paper disk bioassay method; format: ADME, organism-based; parameters: dose 100 mg/kg, route intraperitoneal; in short: as §1
Staphylococcus aureus [17] = assay: Antibacterial activity against vancomycin intermediate Staphylococcus aureus Mu50 infected in ddY mouse assessed as decrease in lung inflammation at 100 mg/kg, ip after 3 days; format: functional, organism-based; parameters: dose 100 mg/kg; in short: as §3
Serum [18] = assay: fCmax in serum of methicillin-resistant Staphylococcus aureus infected ddY mouse at 100 mg/kg, ip administered 1 day post infection by paper disk bioassay method; format: ADME, organism-based; parameters: dose 100 mg/kg, route intraperitoneal; conditions: in vivo, 24 h; in short: as §1
[19] = T>MIC in serum of methicillin-resistant Staphylococcus aureus infected ddY mouse at 10 mg/kg, ip BID by paper disk bioassay method; format: functional; conditions: route intraperitoneal
Serum [20] = assay: Protein binding in serum of methicillin-resistant Staphylococcus aureus infected ddY mouse at 100 mg/kg, ip; format: ADME, organism-based; parameters: dose 100 mg/kg, route intraperitoneal; conditions: in vivo
Staphylococcus aureus [21] = assay: Antibacterial activity against methicillin-resistant Staphylococcus aureus NUMR101 infected in ddY mouse assessed as viable bacteria in lungs at 100 mg/kg, ip administered 1 day postinfection (Rvb=8.42 +/- 0.50 log CFU/ml); format: functional; conditions: route intraperitoneal
Staphylococcus aureus [22] = assay: Antibacterial activity against vancomycin-intermediate Staphylococcus aureus Mu50 infected in ddY mouse assessed as viable bacteria in lungs at 100 mg/kg, ip administered 1 day postinfection measured after 3 days (Rvb=9.64 +/- 0.63 log CFU/ml); format: functional; conditions: route intraperitoneal
[23] = T>MIC in serum in vancomycin intermediate Staphylococcus aureus infected ddY mouse at 100 mg/kg, ip BID by paper disk bioassay method; format: functional; conditions: route intraperitoneal
[24] = Half life in lung of methicillin-resistant Staphylococcus aureus infected ddY mouse at 100 mg/kg, ip administered 1 day post infection by fluorescence polarization immunoassay; format: ADME, organism-based; parameters: dose 100 mg/kg, route intraperitoneal
In short: (§4)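 Single 100 mg/kg i.p. dose given 1 day after i.v. MRSA NUMR101 agar-bead infection. Mice killed 5, 15, 30, 60, 90, 120 min after dosing, n = 3 per time point. Serum and saline lung homogenate stored at –80°C. Assayed by fluorescence polarization immunoassay (detection limit 2 µg/ml) against standard curves in pooled murine serum or lung homogenate. Parameters by moment analysis.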

[25] = Half life of free unbound fraction in serum of methicillin-resistant Staphylococcus aureus infected ddY mouse at 100 mg/kg, ip administered 1 day post infection by fluorescence polarization immunoassay; format: ADME, organism-based; parameters: dose 100 mg/kg, route intraperitoneal; in short: as §4
[26] = AUC (0 to infinity) in lung of methicillin-resistant Staphylococcus aureus infected ddY mouse at 100 mg/kg, ip administered 1 day post infection by fluorescence polarization immunoassay; format: ADME, organism-based; parameters: time infinity, dose 100 mg/kg, route intraperitoneal; in short: as §4
[27] = Ratio of AUC (0 to 24 hrs) in lung in vancomycin intermediate Staphylococcus aureus infected ddY mouse at 100 mg/kg, ip BID to MIC for methicillin-resistant Staphylococcus aureus
[28] = AUC (0 to infinity) in serum of methicillin-resistant Staphylococcus aureus infected ddY mouse at 100 mg/kg, ip administered 1 day post infection by fluorescence polarization immunoassay; format: ADME, organism-based; parameters: time infinity, dose 100 mg/kg, route intraperitoneal; in short: as §4
[29] = Cmax in lung of methicillin-resistant Staphylococcus aureus infected ddY mouse at 100 mg/kg, ip administered 1 day post infection by fluorescence polarization immunoassay; format: ADME, organism-based; parameters: dose 100 mg/kg, route intraperitoneal; in short: as §4
Serum [30] = assay: fCmax in serum of methicillin-resistant Staphylococcus aureus infected ddY mouse at 100 mg/kg, ip administered 1 day post infection by fluorescence polarization immunoassay; format: ADME, organism-based; parameters: dose 100 mg/kg, route intraperitoneal; conditions: in vivo, 24 h; in short: as §4
[31] = Half life in serum of methicillin-resistant Staphylococcus aureus infected ddY mouse at 100 mg/kg, ip administered 1 day post infection by fluorescence polarization immunoassay; format: ADME, organism-based; parameters: dose 100 mg/kg, route intraperitoneal; in short: as §4
Serum [32] = assay: fAUC (0 to infinity) in serum of methicillin-resistant Staphylococcus aureus infected ddY mouse at 100 mg/kg, ip administered 1 day post infection by fluorescence polarization immunoassay; format: ADME, organism-based; parameters: dose 100 mg/kg, route intraperitoneal; conditions: in vivo, 24 h; in short: as §4
[33] = Cmax in serum of methicillin-resistant Staphylococcus aureus infected ddY mouse at 100 mg/kg, ip administered 1 day post infection by fluorescence polarization immunoassay; format: ADME, organism-based; parameters: dose 100 mg/kg, route intraperitoneal; in short: as §4

C[C@H]1C=C(c2csc(SC3=C(C(=O)O)N4C(=O)[C@H]([C@@H](C)O)[C@H]4[C@H]3C)n2)CN1 [RAZUPENEM]
fT>MIC [1]: 2.9 | half-life [2]: 0.61 h | MIC (Staphylococcus aureus [3]): 2 µg/mL (≈ 4.91 µM) | Activity (Staphylococcus aureus [4]): Active | half-life [5]: 0.84 h | fT>MIC [6]: 23.6 | AUC(0-inf) [7]: 127 µg·h/mL | Activity (Staphylococcus aureus [8]): 70% | AUC(0-inf) [9]: 28.4 µg·h/mL | fT>MIC [10]: 20.3 | fAUC (Serum [11]): 30.6 µg·h/mL | MIC (Staphylococcus aureus [12]): 2 µg/mL (≈ 4.91 µM) | fT>MIC [13]: 0 | Cmax [14]: 108000 ng/mL | half-life [15]: 0.84 h | Cmax [16]: 18000 ng/mL | Activity (Staphylococcus aureus [17]): Active | fCmax (Serum [18]): 25.81 µg/mL | fT>MIC [19]: 16.9 | Activity (Serum [20]): 76% | CFU/ml (Staphylococcus aureus [21]): 5.5 log CFU/ml | CFU/ml (Staphylococcus aureus [22]): 7.42 log CFU/ml | fT>MIC [23]: 28.2

CN[C@H](CC(C)C)C(=O)N[C@H]1C(=O)N[C@@H](CC(N)=O)C(=O)N[C@H]2C(=O)N[C@H]3C(=O)N[C@H](C(=O)N[C@H](C(=O)O)c4cc(O)cc(O)c4-c4cc3ccc4O)[C@H](O)c3ccc(c(Cl)c3)Oc3cc2cc(c3O[C@@H]2O[C@H](CO)[C@@H](O)[C@H](O)[C@H]2O[C@H]2C[C@](C)(N)[C@H](O)[C@H](C)O2)Oc2ccc(cc2Cl)[C@H]1O [VANCOMYCIN]
half-life [24]: 1.72 h | half-life [25]: 2.95 h | AUC(0-inf) [26]: 127 µg·h/mL | MIC (Staphylococcus aureus [3]): 8 µg/mL (≈ 5.52 µM) | Activity (Staphylococcus aureus [8]): 20% | AUC0-24/MIC at 10 mg/kg [27]: 31.8 µg/mL | AUC(0-inf) [28]: 261 µg·h/mL | Cmax [29]: 38500 ng/mL | fCmax (Serum [30]): 45.6 µg/mL | half-life [31]: 2.95 h | fAUC (Serum [32]): 196 µg·h/mL | Cmax [33]: 60800 ng/mL | Activity (Serum [20]): 25% | CFU/ml (Staphylococcus aureus [21]): 5.29 log CFU/ml | CFU/ml (Staphylococcus aureus [22]): 8.72 log CFU/ml
